Measured values from ChEMBL document CHEMBL5653631, “A Potent and Selective ULK1 Inhibitor Suppresses Autophagy and Sensitizes Cancer Cells to Nutrient Stress” (iScience, 2018).
Each block holds one compound with its values, some of them ahead of it.

Key:
[1] = molecular target: T1, NUAK family SNF1-like kinase 1 (Homo sapiens) (UniProt O60285); assay: Inhibition of human recombinant NuaK1 at 500 nM related to control ULK1
T1 sequence (whole entry): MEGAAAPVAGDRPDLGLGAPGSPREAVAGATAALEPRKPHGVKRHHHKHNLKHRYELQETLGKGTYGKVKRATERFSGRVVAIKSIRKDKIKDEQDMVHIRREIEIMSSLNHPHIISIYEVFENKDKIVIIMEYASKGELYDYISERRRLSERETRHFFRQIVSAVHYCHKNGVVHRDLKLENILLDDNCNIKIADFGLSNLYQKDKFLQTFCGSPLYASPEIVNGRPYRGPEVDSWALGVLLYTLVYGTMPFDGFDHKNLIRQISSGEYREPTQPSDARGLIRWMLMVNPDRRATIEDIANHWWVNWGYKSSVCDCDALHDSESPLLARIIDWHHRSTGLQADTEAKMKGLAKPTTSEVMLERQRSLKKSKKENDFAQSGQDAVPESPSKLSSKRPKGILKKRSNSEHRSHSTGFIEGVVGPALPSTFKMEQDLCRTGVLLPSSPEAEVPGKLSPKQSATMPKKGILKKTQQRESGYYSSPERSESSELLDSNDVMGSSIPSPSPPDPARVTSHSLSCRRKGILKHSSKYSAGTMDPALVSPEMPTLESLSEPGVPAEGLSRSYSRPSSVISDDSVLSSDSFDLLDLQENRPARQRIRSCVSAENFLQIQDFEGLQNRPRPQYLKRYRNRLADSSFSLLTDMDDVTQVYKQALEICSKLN

[2] = molecular target: Mitogen-activated protein kinase 11 (Homo sapiens) (UniProt Q15759); assay: Inhibition of human recombinant p38beta at 500 nM related to control ULK1
[3] = molecular target: Calcium/calmodulin-dependent protein kinase type II subunit gamma (Homo sapiens) (UniProt Q13555); assay: Inhibition of human recombinant CaMK2g at 15 nM in presence of ATP by radiometric assay relative to control
[4] = molecular target: Cell division cycle 7-related protein kinase (Homo sapiens) (UniProt O00311); assay: Inhibition of human recombinant CDC7 at 15 nM in presence of ATP by radiometric assay relative to control
[5] = molecular target: Dual specificity protein kinase CLK3 (Homo sapiens) (UniProt P49761); assay: Inhibition of human recombinant CLK3 at 15 nM in presence of ATP by radiometric assay relative to control
[6] = molecular target: Tyrosine-protein kinase BTK (Homo sapiens) (UniProt Q06187); assay: Inhibition of human recombinant BTK at 15 nM related to control ULK1
Sequence of Tyrosine-protein kinase BTK (Homo sapiens) (Q06187 whole entry, the tested form may be a part): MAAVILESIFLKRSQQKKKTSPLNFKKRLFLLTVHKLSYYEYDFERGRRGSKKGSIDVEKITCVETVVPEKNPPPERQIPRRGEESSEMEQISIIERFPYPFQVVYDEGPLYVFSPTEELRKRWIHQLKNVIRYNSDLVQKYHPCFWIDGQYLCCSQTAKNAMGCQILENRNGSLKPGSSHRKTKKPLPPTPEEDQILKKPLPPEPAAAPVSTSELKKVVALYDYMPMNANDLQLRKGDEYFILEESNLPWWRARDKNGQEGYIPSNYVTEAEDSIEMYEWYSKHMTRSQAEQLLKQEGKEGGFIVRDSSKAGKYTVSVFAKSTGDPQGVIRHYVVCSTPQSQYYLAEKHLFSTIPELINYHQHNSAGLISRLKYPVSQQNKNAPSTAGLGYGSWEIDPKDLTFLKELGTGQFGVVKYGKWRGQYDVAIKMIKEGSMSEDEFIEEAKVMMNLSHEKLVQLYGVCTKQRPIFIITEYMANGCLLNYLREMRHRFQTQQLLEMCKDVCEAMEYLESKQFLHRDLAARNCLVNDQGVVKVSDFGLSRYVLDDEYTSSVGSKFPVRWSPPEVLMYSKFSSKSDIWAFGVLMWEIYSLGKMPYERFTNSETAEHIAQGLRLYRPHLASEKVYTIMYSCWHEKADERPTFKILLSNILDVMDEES

[7] = molecular target: LIM domain kinase 1 (Homo sapiens) (UniProt P53667); assay: Inhibition of human recombinant LIMK1 at 15 nM related to control ULK1
Sequence of LIM domain kinase 1 (Homo sapiens) (P53667 whole entry, looked up, the tested form may be a part): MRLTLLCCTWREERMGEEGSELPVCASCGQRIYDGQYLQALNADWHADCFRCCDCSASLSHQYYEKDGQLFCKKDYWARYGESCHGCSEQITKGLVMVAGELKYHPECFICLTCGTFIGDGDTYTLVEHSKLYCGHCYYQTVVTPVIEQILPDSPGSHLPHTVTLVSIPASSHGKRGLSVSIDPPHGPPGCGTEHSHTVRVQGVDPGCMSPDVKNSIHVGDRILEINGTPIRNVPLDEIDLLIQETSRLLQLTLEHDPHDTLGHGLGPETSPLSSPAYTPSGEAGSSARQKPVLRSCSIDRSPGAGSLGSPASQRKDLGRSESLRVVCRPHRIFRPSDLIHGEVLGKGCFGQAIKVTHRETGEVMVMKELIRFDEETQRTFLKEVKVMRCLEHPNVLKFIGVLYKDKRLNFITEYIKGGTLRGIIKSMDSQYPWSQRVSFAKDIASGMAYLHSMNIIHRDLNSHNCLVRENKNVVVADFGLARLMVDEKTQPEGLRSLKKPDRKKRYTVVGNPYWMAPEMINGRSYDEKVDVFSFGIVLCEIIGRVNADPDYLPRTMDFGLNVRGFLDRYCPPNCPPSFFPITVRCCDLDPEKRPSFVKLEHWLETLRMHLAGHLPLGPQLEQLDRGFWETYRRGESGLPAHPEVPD

[8] = molecular target: T2, Inhibitor of nuclear factor kappa-B kinase subunit beta (Homo sapiens) (UniProt O14920); assay: Inhibition of human recombinant IKKb at 15 nM related to control ULK1
T2 sequence (whole entry): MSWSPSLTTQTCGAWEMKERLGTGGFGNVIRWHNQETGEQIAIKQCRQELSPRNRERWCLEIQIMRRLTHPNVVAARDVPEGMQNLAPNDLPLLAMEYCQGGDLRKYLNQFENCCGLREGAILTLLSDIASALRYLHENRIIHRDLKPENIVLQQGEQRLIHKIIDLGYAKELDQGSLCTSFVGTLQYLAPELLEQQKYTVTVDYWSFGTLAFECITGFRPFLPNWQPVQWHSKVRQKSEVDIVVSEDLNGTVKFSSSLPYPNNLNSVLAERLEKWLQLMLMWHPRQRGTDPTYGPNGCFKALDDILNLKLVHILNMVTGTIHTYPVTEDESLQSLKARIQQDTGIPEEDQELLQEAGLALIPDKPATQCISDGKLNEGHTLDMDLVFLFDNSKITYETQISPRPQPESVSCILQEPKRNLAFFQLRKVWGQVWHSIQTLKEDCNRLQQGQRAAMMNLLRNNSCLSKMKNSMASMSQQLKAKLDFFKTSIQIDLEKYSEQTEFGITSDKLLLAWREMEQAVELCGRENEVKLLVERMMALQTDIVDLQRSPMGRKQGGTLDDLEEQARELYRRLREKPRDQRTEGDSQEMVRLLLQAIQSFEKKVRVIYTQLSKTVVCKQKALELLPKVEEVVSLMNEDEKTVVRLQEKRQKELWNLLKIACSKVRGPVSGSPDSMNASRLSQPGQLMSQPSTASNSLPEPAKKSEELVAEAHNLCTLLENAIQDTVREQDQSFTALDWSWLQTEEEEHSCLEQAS

[9] = molecular target: Ribosomal protein S6 kinase alpha-2 (Homo sapiens) (UniProt Q15349); assay: Inhibition of human recombinant RSK3 at 40 nM in presence of ATP by radiometric assay relative to control
[10] = molecular target: Mitogen-activated protein kinase kinase kinase kinase 1 (Homo sapiens) (UniProt Q92918); assay: Inhibition of human recombinant HPK1 at 40 nM related to control ULK1
Sequence of Mitogen-activated protein kinase kinase kinase kinase 1 (Homo sapiens) (Q92918 whole entry, looked up): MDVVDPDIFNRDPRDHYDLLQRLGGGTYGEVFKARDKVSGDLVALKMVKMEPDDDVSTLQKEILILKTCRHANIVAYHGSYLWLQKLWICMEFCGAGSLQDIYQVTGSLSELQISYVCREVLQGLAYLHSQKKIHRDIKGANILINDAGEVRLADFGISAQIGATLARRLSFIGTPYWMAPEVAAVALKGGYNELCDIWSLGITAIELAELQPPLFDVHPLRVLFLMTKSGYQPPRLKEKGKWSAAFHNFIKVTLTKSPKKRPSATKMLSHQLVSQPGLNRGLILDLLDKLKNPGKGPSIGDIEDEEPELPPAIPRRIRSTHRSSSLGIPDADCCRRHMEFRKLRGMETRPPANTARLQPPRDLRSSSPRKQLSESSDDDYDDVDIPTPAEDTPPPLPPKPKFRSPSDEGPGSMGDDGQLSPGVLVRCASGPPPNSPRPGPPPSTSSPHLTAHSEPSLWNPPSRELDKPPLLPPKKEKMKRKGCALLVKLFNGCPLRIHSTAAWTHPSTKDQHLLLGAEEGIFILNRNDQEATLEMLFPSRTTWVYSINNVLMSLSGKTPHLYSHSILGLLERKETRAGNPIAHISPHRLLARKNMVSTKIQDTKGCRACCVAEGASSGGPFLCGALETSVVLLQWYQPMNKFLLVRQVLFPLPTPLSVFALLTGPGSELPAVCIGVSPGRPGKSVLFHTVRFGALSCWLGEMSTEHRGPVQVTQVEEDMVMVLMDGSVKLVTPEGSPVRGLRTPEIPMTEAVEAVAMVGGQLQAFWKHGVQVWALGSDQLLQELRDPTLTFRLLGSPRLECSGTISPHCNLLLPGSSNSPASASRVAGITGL

[11] = molecular target: Tyrosine-protein kinase ABL2 (Homo sapiens) (UniProt P42684); assay: Inhibition of human recombinant ABL2 at 40 nM in presence of ATP by radiometric assay relative to control
Sequence of Tyrosine-protein kinase ABL2 (Homo sapiens) (P42684 whole entry): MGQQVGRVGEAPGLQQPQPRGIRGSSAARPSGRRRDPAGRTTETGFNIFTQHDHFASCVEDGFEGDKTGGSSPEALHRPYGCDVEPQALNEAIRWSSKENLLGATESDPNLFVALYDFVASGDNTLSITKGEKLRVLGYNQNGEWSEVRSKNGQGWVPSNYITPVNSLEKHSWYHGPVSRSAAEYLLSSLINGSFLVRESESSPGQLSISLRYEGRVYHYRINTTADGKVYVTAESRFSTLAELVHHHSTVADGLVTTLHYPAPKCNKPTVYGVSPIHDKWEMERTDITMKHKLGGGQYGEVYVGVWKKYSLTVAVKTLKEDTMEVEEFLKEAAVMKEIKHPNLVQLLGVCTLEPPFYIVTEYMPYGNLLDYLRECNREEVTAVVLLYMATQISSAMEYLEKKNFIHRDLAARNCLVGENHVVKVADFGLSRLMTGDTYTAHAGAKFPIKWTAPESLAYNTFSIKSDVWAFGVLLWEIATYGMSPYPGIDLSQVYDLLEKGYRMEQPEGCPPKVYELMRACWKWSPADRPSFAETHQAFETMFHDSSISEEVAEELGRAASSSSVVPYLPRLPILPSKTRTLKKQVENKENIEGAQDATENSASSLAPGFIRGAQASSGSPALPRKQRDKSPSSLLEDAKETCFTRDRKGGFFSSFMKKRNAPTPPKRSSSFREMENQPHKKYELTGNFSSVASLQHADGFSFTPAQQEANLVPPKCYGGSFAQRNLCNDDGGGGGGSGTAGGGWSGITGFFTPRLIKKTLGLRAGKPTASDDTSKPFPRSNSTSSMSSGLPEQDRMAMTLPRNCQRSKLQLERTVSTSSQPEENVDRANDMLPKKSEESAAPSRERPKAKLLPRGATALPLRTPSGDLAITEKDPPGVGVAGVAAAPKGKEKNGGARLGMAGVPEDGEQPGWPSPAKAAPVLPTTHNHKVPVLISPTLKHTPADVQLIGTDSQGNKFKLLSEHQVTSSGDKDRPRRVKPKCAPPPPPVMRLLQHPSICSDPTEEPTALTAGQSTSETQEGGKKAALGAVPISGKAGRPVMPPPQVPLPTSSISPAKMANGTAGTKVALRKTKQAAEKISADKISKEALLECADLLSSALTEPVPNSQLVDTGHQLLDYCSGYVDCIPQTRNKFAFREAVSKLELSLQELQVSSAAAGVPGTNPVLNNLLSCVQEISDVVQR
How it was run: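 Panel of 327 recombinant human kinases in radiometric activity assays, each screened in duplicate at a single inhibitor concentration; percent activity remaining relative to vehicle control, percent inhibition taken as 100 minus activity remaining.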

[12] = molecular target: Fibroblast growth factor receptor 4 (Homo sapiens) (UniProt P22455); assay: Inhibition of human recombinant FGFR4 at 40 nM related to control ULK1
Sequence of Fibroblast growth factor receptor 4 (Homo sapiens) (P22455 22-802 limits assumed): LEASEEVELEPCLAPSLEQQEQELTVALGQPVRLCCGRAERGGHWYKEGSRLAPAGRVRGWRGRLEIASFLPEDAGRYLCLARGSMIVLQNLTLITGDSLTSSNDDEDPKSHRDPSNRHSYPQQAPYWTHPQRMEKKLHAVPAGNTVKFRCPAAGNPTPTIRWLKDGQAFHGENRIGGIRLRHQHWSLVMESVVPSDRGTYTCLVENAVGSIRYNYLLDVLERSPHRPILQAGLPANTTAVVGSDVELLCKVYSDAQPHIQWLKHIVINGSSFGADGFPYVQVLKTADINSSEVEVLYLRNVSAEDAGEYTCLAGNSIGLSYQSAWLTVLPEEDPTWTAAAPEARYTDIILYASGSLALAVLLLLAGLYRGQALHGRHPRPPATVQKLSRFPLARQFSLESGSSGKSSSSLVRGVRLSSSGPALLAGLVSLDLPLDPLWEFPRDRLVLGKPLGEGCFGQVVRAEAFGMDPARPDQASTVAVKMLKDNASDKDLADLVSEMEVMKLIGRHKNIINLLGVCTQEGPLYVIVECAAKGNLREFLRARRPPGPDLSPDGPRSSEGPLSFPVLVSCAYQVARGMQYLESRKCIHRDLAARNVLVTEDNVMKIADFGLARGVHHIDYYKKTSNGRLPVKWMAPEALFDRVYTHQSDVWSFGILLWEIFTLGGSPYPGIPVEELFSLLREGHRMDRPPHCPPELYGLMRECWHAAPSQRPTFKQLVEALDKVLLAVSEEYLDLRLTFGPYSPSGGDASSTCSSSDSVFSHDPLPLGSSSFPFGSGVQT

[13] = molecular target: Casein kinase II subunit alpha' (Homo sapiens) (UniProt P19784); assay: Inhibition of human recombinant CK2a2 at 40 nM in presence of ATP by radiometric assay relative to control
Sequence of Casein kinase II subunit alpha' (Homo sapiens) (P19784 whole entry, looked up): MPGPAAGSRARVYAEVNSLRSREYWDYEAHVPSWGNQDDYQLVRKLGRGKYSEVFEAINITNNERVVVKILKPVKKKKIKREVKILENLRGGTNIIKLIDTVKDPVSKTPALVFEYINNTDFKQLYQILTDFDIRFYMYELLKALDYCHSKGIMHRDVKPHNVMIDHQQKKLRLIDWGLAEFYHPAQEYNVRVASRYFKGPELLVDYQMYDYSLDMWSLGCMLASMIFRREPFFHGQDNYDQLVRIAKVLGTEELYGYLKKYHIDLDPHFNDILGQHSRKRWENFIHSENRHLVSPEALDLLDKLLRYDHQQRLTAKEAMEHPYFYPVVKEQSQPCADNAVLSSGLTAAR

[14] = molecular target: Bone morphogenetic protein receptor type-1B (Homo sapiens) (UniProt O00238); assay: Inhibition of human recombinant BMPR1B at 40 nM related to control ULK1
Sequence of Bone morphogenetic protein receptor type-1B (Homo sapiens) (O00238 whole entry): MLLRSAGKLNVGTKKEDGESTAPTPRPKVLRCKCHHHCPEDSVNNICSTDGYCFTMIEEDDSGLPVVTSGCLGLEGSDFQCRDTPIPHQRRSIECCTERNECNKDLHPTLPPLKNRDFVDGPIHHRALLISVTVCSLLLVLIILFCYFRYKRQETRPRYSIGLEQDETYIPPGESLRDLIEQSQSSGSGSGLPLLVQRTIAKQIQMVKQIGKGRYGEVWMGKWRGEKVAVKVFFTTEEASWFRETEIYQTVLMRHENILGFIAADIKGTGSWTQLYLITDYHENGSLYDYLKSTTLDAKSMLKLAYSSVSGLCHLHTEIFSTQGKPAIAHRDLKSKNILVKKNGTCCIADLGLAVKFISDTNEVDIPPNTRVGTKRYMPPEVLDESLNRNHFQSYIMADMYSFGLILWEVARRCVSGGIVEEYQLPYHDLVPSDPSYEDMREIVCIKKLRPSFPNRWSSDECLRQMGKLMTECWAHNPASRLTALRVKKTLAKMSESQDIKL
How it was run: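 Radiometric activity assays in a panel of 327 human recombinant kinases, each run in duplicate at one inhibitor concentration. Activity remaining is expressed as percent of vehicle control, and percent inhibition is calculated as 100% minus percent activity remaining.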

fold change (FC) [1]: 0.96 | fold change (FC) [2]: 0.03
Structure (SMILES): CNC(=O)c1ccccc1Oc1nc(Nc2cc(OC)c(OC)c(OC)c2)ncc1Br

inhibition [3]: 22% | inhibition [4]: 8% | inhibition [5]: 1% | fold change (FC) [6]: 0 | fold change (FC) [7]: 0.64 | fold change (FC) [8]: 0
Structure (SMILES): CC(C)[C@H](NC(=O)c1cc(-c2cnn3cc(-c4ccc(OCCN5CCCCC5)cc4)cnc23)cs1)C(F)(F)F

inhibition [9]: 0% | fold change (FC) [10]: 0 | inhibition [11]: 7% | fold change (FC) [12]: 0 | inhibition [13]: 8% | fold change (FC) [14]: 0
Structure (SMILES): O=C(N[C@@H](C1CC1)C(F)(F)F)c1cc(-c2cnn3cc(-c4ccc(F)cc4)cnc23)cs1
